# Source: PubChem (several laboratories)
# In the library only some 2.3% were active in any assay of this set; here they are far more common.
# T cell modulator – T cell immune modulators affecting CD8 T cell-vesicle binding. 2C CD8+ T cell-vesicle binding, flow cytometry; hits give low values. response (vesicle binding), % at 7 µM. actives 0.068% (n = 330,000);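 active = response, share of CD8 T cells binding vesicles, and their 90th percentile fluorescence all below set limits, cut at about 80% in these data, passing the limit was not always enough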;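 also: values below 100% mean blocked vesicle binding to the CD8+ T cells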
#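 Assay system: 2C TCR transgenic mouse naive CD8+ T cells, MACS-purified | Read-out: CD8+ gate FL2 mean fluorescence as % of same-row positive control | Signal: High-throughput flow cytometry with anti-B7-1 and anti-CD8 staining | Timing: Binding step 1.5 h, 37 °C, antibody labelling 20 min, ice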
# Mcl1-Bid inh – disrupts binding of human Mcl-1 to Bid peptide; Q07820; TR-FRET Mcl-1/Bid-Dy647 peptide binding, 1536-well; inhibition, % at 21.7 µM; actives 0.97% (n = 220,000); AID 1021;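 active = compounds that cut the binding signal by more than half at the single screening dose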;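 also: His-tagged Mcl-1 with europium anti-His antibody binding Bid BH3 peptide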
# Target sequence (Q07820 whole entry, looked up): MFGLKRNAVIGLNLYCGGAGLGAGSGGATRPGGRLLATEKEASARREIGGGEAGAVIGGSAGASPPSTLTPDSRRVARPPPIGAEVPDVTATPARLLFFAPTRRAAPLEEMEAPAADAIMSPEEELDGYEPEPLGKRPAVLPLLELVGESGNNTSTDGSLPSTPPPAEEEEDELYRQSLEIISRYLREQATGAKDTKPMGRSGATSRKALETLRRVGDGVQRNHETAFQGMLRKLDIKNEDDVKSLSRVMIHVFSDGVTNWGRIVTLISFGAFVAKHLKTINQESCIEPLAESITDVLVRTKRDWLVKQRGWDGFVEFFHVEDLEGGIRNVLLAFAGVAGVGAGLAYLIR
# Mcl1-Noxa inh – Mcl-1/Noxa interaction inhibition | TR-FRET Mcl-1/Noxa peptide binding, 2 h | inhibition, % at 21.7 µM | actives 1.5% (n = 220,000) | AID 1022;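 active = compounds that cut the protein-peptide binding signal by more than 50% relative to plate controls in a single-dose test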;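 also: His-tagged Mcl-1 with rhodamine Noxa BH3 peptide and terbium anti-His antibody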
# Bim-Mcl-1 – human Bim-Mcl-1 interaction inhibition; Q07820; Bead-based flow cytometry, Bim peptide-Mcl-1 binding; inhibition, % at 10 µM; actives 0.1% (n = 190,000); AID 1009; in the data active = inhibition above about 40%
# MCL1-BIM inh – disrupts human MCL1 binding to BIM-BH3 peptide. Q07820. GST-MCL1 / FITC-Bim-BH3 fluorescence polarization. inhibition, % at 10.9 µM. actives 0.68% (n = 320,000). AID 2057;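 active = inhibition above the mean inhibition of all tested compounds plus 3 SD, set per campaign, cut at about 40% in these data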;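 also: higher means more loss of mP so more displacement of Bim peptide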
# Pemphigus Ab inh – blocks pemphigus antibody binding to human desmoglein-3. P32926. DSG3-coupled beads, scFv-anti-DSG3-GFP binding, flow cytometry; hits give low values. binding (percent of control), % at 10 µM. actives 0.48% (n = 310,000). AID 588358;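 active = binding more than 3 SD below its plate's average and above zero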;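 also: hits lower antibody fragment binding to DSG3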
# Hits are given with their value; – = inactive; · = no result given.
SMILES,T cell modulator,Mcl1-Bid inh,Mcl1-Noxa inh,Bim-Mcl-1,MCL1-BIM inh,Pemphigus Ab inh
CS(=O)(=O)Nc1ccc(C(=O)Nc2ccc3ccccc3c2)cc1,–,·,·,·,–,–
CCOc1ccc(OCC)c(NC(=O)CN2CCN(c3cc(C)ccc3C)CC2)c1,–,51.3,–,–,–,–
N#Cc1ccc(CO/N=C/c2ccccc2)cc1,–,89,–,–,–,–
COc1c(O)c(=O)n2c3ccccc3c3ccnc1c32,–,·,·,·,–,–
COc1ccc(NC(=O)c2cc3sccc3n2Cc2ccc(F)cc2)cc1OC,–,57.5,–,–,–,·
CC(=O)Cn1c(CN2CCN(C(=O)c3ccco3)CC2)nc2c1c(=O)n(C)c(=O)n2C,–,·,·,·,–,·
Cc1cc(C)nc(N(C#N)S(=O)(=O)c2ccccc2Cl)n1,–,89,–,–,–,·
COc1cccc(NS(=O)(=O)c2ccc3c(c2)CCCN3C(C)=O)c1,–,–,–,–,–,–
C=CCOc1ccc(Br)cc1/C=C1/SC(=Nc2ccc(C(=O)O)cc2)NC1=O,·,–,55.1,–,·,–
Oc1[nH]c(=S)sc1/C=C1\C(c2ccccc2)=Nc2ccccc21,–,–,81,–,–,–
NC(=O)c1ccsc1NC(=O)COc1ccccc1,–,–,–,–,43.3,–
O=C(Nc1ccc(S(=O)(=O)Nc2nccs2)cc1)c1cc(-c2ccccc2Cl)nc2ccccc12,–,99,–,–,–,–
Cc1cc(N)n(-c2ccc3ccccc3c2)n1,–,96.4,–,–,–,–
O=c1c2c(nc3cc(-c4ccccc4Cl)[nH]n13)CCS2,–,–,–,–,–,–
COc1ccc(C2Nc3ccccc3C(=O)N2Cc2ccco2)cc1COc1ccc(NC(C)=O)cc1 (stereo not given),–,–,–,–,–,37
Oc1cccc(-n2nnnc2SCc2ccccc2F)c1,–,·,·,·,–,–
CC(=O)C1=C(c2ccccc2)NC(=S)NC1c1ccc(O)c(O)c1 (stereo not given),–,–,52,–,–,–
CCCCn1c(=NC(=O)c2ccco2)c(C(=O)OCC)cc2c(=O)n3ccccc3nc21,–,–,–,–,–,–
Cc1cc(C)c(S(=O)(=O)N2CCN(C(=O)c3ccc(-n4nc(C)c(Cl)c4C)cc3)CC2)c(C)c1,·,·,·,·,·,–
COc1cccc(N/C(SCc2ccccc2C)=C(/C#N)C(=O)NCc2cccs2)c1,–,54.0,–,–,–,–
COCCNC(=O)CSc1ncnc2sc(-c3ccccc3)cc12,–,–,–,–,–,103
Cc1cc(NS(C)(=O)=O)c(=O)n(Cc2c(F)cccc2Cl)c1,–,·,·,·,–,–
O/N=C(\Cn1ccnc1)c1ccccc1,·,·,·,·,·,–
Cc1cc(=O)oc2cc(OCC(=O)Nc3ccc(S(=O)(=O)N(C)C)cc3)ccc12,–,–,–,·,–,71.3
Cc1ccc(S(=O)(=O)N2CCSC2=Nc2ccccc2)cc1,–,–,–,·,–,·
SMILES,T cell modulator,Mcl1-Bid inh,Mcl1-Noxa inh,Bim-Mcl-1,MCL1-BIM inh,Pemphigus Ab inh
COc1cc(OC)cc(C(=O)OCCCOC(=O)c2cc(OC)cc(OC)c2)c1,–,·,·,·,–,–
S=c1[nH]nc(-c2ccncc2)n1/N=C/c1cn(-c2ccccc2)nc1-c1ccccc1,–,–,–,·,–,–
CN1C2=CC=CC=CC2=[N+](C)C12C([N+](=O)[O-])=CC(=[N+]([O-])[O-])C=C2[N+](=O)[O-] (stereo not given),–,–,–,·,–,–
CCOc1cc(/C=C2\C(=O)NN(c3ccccc3)C2=O)cc([N+](=O)[O-])c1O,–,–,50.5,–,–,–
Cc1cccc(C)c1NC(=O)c1cccc2c1C(=O)N(C1CCCCC1)C2,–,·,·,·,–,–
CCN(CC(=O)NCc1ccc(Cl)cc1)C(=O)CCC(=O)c1ccc(F)cc1,–,·,·,·,–,–
Cc1ccc(NC(=O)/C(=C\c2ccc([N+](=O)[O-])cc2)NC(=O)c2ccccc2)cc1,–,–,–,–,–,–
O=S(=O)(Nc1nccs1)c1ccc(Nc2nnc(-c3ccccc3)c3ccccc23)cc1,–,–,68,–,–,–
NC(=O)/C(=C/c1ccco1)NC(=O)c1ccc(Br)o1,–,·,·,·,40.2,–
O=C(O)CCn1cc(/C=C\C(=O)c2ccc(Cl)cc2)c(-c2cccc(Br)c2)n1,–,58.3,–,–,–,–
CCC(=O)Nc1cc(C)c(NC(=O)CCc2ccccc2)cn1,–,–,–,–,44,–
